From the EternaBench riboswitch data come the findings set out here.

This data set has as its system MS2 coat protein. Put plainly: apparent Kd, MS2 coat protein; higher = weaker binding; RNA-MaP array; FMN 200 µM where present. A digest of the protocol:
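Green signal from SNAP-549-labelled MS2 coat protein was normalised to red-channel RNA signal and to the median Fmax of control clusters. The protein was titrated from 0.7 or 1.5 nM, doubling to 3 µM, without and then with constant ligand, over designs transcribed by stalled E. coli RNA polymerase on Illumina sequencing-chip clusters, in 100 mM Tris-HCl pH 7.5, 80 mM KCl, 4 mM MgCl2, BSA, DTT, yeast tRNA and Tween-20. The apparent Kd is the median of filtered per-cluster binding-curve fits.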

The mark [1] stands for this setting: designed as: OFF switch for flavin mononucleotide, no ligand.
[2] abbreviates: ligand present: flavin mononucleotide, designed as: OFF switch for flavin mononucleotide.
Where [3] appears, read: designed as: ON switch for flavin mononucleotide, no ligand.
Setting [4] is: ligand present: flavin mononucleotide, designed as: ON switch for flavin mononucleotide.

In general, apparent Kd refers to a dissociation constant that holds for the conditions of the assay. “AAAUCGUCAGGAUAUGCUAGUAAAUGUUACAUUUCUUCAUAGCAGAAGGGACAUGAGGAUCACCCAUGUAAGUC”: the “apparent Kd” value reads like this: under setting [1], 0.0337 µM; under setting [2], 0.0456 µM.
Regarding “AUUUUAUAAUAGAAGGAAGACUUCAUGAGGAUCACCCAUGUGUUGGUACUUAGGAUAUGUAAUAACAUGAGGAUCACCCAUGUC”, the “apparent Kd” value was 0.0256 µM under setting [3] and 0.0261 µM under setting [4].
Regarding “UUAGAGGAUUGAGGAUAUGCAGAGAGAUUAUGCGCGUCGCGCACAUGAGGAUCACCCAUGUAAGAGCAGAAGGUAACUAUGAUC”, the “apparent Kd” value reads like this: under setting [1], 0.0243 µM; under setting [2], 0.0218 µM.
Regarding “GGGUACAUCGGAGGAUAUCAUGUAAAUACAUGAGGAUCACCCAUGUCGAUGGAGACAUCGGCGAUUGAGAAGGCCGAUGUACCG”, the “apparent Kd” value reads like this: under setting [3], 0.752 µM; under setting [4], 0.0176 µM.
“GGAUCGAAUGUGAGGAUAUACCACUGGAUACAGUGGUAGAAGGCACAUGAGGAUCACCCAUGUCUCUACGAUCC”: the “apparent Kd” value stood at 0.0196 µM under setting [1] and 0.111 µM under setting [2].
On the same counts, the results for “GCAAGAAUAGGAUAUACACCGUGUCAGCUUCUAUACAUCGCACAUGAGGAUCACCCAUGUAGAAGGGUUCUCUG” are 0.236 µM and 0.217 µM.
Taken in the same sequence, the figures for “CCGGCUUAGUAGGAUAUCAGAGUCGAAAGACUCUGAGAAGGACUAACAUGAGGAUCACCCAUGUGUCCUACCGG” were 0.0159 µM and 0.036 µM.
Taken in the same sequence, the figures for “UCACGGAGCCUAGGAUAUACAUGAGGAUCACCCAUGUAUUGACGUUAGUGCUGGACUGAUUUGCUGUAGAAGGAGGUCACUGAG” were 0.0166 µM and 0.0183 µM.
“UCGUGAAGGACAGGAUAUGGACAUGAGGAUCACCCAUGUACAUGGGAAUGUAUACUGAAUUUGUACUAGAAGGGUUACAUAAAU”: the “apparent Kd” value is, setting by setting: under setting [1], 0.0299 µM; under setting [2], 0.0206 µM.
Turning to “GGGUACAUCGGAGGAUAUCAUGUAAAUACAUGAGGAUCACCCAUGUCGAUGGAGACAUCGGAGAUUGAGAAGGCCGAUGUACCA”, the “apparent Kd” value is, setting by setting: under setting [3], 0.154 µM; under setting [4], 0.0101 µM.
As to “CCGGAAAUGCAGGAUAUCGUAUCGGAUACGAUACGAGAAGGGUAUACAUGAGGAUCACCCAUGUGUCCUACCGG”, the “apparent Kd” value by setting is: under setting [1], 0.0185 µM; under setting [2], 0.0221 µM.
Turning to “GGAACCGCUCAGAAGGACAUGAGGAUCACCCAUGUAGGAUAUGACUCGGUCUUUACGUGGCGCCCUGCAUCAUCGUUAUCUGCU”, the “apparent Kd” value under setting [3] was found to be 0.165 µM and the “apparent Kd” value under setting [4] turned out to be 0.0231 µM.
As to “UGAGCCUCGUGAGGAUAUACAUGAGGAUCACCCAUGUAAAUGGAAGAACGGAGGAAACUCCGAAUGUAGAAGGCACGAGGCUCA”, the “apparent Kd” value under setting [1] was 0.145 µM and the “apparent Kd” value under setting [2] came to 0.773 µM.
On the same counts, the results for “GGUGCGUUUGUGAGGAUAUGCUGGUCCUUGGUUCCGCAGAAGGCACAUGAGGAUCACCCAUGUGGUGUCGUACC” are 0.195 µM and 0.373 µM.
With “GUCAGCUCGUGAGGAUAUACAUGUGCUGGAAACAGCACUAAAGUUUUCACAUGAGGAUCACCCAUGUAGAAGGCACGAGCUGAU”, the “apparent Kd” value runs as follows: under setting [1], 0.0158 µM; under setting [2], 0.0352 µM.
For “GGUACUCAAAGAGUACCAAUACGAACAUGAGGAUCACCCAUGUAGGAUAUGCUACUCAAAGAGUAGCAGAAGGACAUGUGCCUU”, the “apparent Kd” value is, setting by setting: under setting [1], 0.0314 µM; under setting [2], 0.252 µM.
Consider “AACAUGAGGAUCACCCAUGUCCCACCAGAAGGCUGGCGGCCACAGGAACGGCUGUGGCAAAUAACAGAGGAUAUGGUGAAUGCA”, for which the “apparent Kd” value is, setting by setting: under setting [3], 0.0808 µM; under setting [4], 0.0161 µM.
Turning to “GCCUCAUAGUAGAAGGGACUUAUACAGUAAUGUUUUUAGUGUAAAUAACAUGAGGAUCACCCAUGUCAGGAUAUACUAAGAGGC”, the “apparent Kd” value reads like this: under setting [1], 0.00924 µM; under setting [2], 0.0121 µM.
In the case of “UUCGCUAAGGUGUAGCGAGACUUGCAAGAAGGGUGAAGAACAUGAGGAUCACCCAUGUAAGCCUUACAGGAUAUUGCUUGACGA”, the “apparent Kd” value reads like this: under setting [3], 0.106 µM; under setting [4], 0.0364 µM.
On the same counts, the results for “CCCAAACUUGGGUUUGGUGGUGCAUAGGAUAUGCUUGAACAUGAGGAUCACCCAUGUACUAUUGUGCAGAAGGGUGCAUGGCAA” are 0.401 µM and 0.0291 µM.
